Bioassay records (PubChem BioAssay)
Most compounds without a hit are left out; they make up all but 1.8% or so of the library.
STEP inh – STEP phosphatase inhibitors, primary screen, biochemical, fluorescence intensity, uHTS | Tyrosine-protein phosphatase non-receptor type 5 (Homo sapiens), P54829 | recombinant STEP, OMFP fluorogenic substrate | inhibition, % at 20 µM | 360,000 tested, 0.25% active | AID 588621, 2011;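 active = inhibition at 20 µM, scaled per plate between control wells, above about 37%, limit read from the data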
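Test system: STEP tyrosine phosphatase / Reagent: OMFP at 25 µM / Doses: 20 µM, 1% DMSO / Read-out: percent inhibition scaled to no-enzyme and uninhibited-enzyme controls, plate-pattern corrected / Detection: FITC-channel fluorescence of OMFP product / Medium: Bis-Tris buffer pH 6.0, 2.5 mM DTT, 0.005% Tween 20 / Schedule: 20 min at room temperature, dark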
Scp-1 inhibitor – Scp-1 phosphatase inhibitors, primary screen, biochemical, colorimetric, uHTS | Carboxy-terminal domain RNA polymerase II polypeptide A small phosphatase 1 (Homo … | Recombinant Scp1, phosphopeptide, malachite green phosphate absorbance | inhibition, % at 20 µM | 340,000 tested, 0.88% active;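 active = inhibition above about 50% at 20 µM, limit read from the data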
Target sequence (Q9GZU7 76-261 limits assumed): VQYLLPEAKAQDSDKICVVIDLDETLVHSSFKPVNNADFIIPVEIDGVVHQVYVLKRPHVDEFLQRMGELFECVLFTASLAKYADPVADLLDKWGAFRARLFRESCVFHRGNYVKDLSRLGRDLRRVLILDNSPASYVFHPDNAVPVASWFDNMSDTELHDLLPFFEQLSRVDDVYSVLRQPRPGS
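Test system: SCP-1 phosphatase catalytic domain, residues 76-261; measured by: colorimetric phosphate reagent with accelerator and stabiliser, absorbance at 630 nm; timing: enzyme reaction 45 min at room temperature, colour 5 min, stabilisation 30 min; also added: Phosphorylated 17-residue peptide substrate; compound dosing: one concentration, 20 µM, with 1.0% DMSO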
DNMT1 block – human DNMT1 methyltransferase inhibitors, primary screen, biochemical, molecular beacon, fluorescence, HinP1I cleavage, uHTS. inhibition (reported as % activation of signal), % at 10 µM. 360,000 tested, 0.83% active; in the data active = inhibition above about 50%
SUMO1-SIM PPI – modulators of SUMO1 protein-protein interactions, primary screen, biochemical, uHTS. SUMO1 binding to a labelled peptide, TR-FRET, 1 h. inhibition, % at 20 µM. 360,000 tested, 0.33% active; in the data active = inhibition above about 37%
Target sequence (P63165 whole entry, looked up): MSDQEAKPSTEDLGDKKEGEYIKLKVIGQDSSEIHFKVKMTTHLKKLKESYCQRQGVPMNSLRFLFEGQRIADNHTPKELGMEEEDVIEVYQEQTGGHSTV
LMPTP inh – LMPTP phosphatase inhibitors, primary screen, biochemical, fluorescence intensity, uHTS; recombinant LMPTP-A, OMFP fluorogenic substrate; AID 651560, 2012; Low molecular weight phosphotyrosine protein phosphatase (Homo sapiens), P24666; inhibition, % at 20 µM; 360,000 tested, 0.22% active;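 active = compounds that cut the enzyme signal by at least half of the control window in the single-dose screen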
Target sequence (P24666 whole entry, looked up): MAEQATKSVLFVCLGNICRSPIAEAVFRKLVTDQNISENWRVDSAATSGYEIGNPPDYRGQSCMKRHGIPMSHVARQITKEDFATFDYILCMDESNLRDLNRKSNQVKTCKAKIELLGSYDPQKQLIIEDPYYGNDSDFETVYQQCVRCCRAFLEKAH
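Material: LMPTP-A; amount: 0.625 nM enzyme; doses: single 20 µM dose; times: reaction 50 min, room temperature, dark; technique: fluorescence intensity of OMFP turnover product; benchmarks: no-enzyme and uninhibited controls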
HKDC1 inhibitor – HKDC1 hexokinase inhibitors, primary screen, biochemical, fluorescence, uHTS | AID 493160, 2011 | Q2TB90 | 340,000 tested, 0.16% active | recombinant HKDC1, G6PDH/diaphorase resazurin coupled fluorescence | inhibition, % at 20 µM;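 active = inhibition above about 35% when tested at 20 µM, limit read from the data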
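Test system: recombinant HKDC1 (HK5) hexokinase enzyme, produced in-house; Amount: enzyme 5 µg/mL final; Buffer or medium: Tris pH 8.0 buffer with MgCl2, Tween-20, BSA, BME; Reagent: glucose and ATP substrates; Doses: 20 µM test compound, 1% DMSO; Incubation: 90 min reaction incubation at room temperature, dark; Detection: resorufin fluorescence at 613 nm.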
Scp1 confirm – Scp-1 phosphatase inhibitors, retest, confirmation, biochemical, colorimetric, single concentration | shares compounds with Scp-1 inhibitor | recombinant SCP-1 catalytic domain, phosphate release, malachite green absorbance | inhibition, % at 20 µM | 2,500 tested, 61% active | AID 540281, 2011
Scp-1 MG ctr – colorimetric readout interference by compounds, confirmation, artefact control for Scp-1 inhibitor project, biochemical, single concentration; shares compounds with Scp-1 inhibitor; Colorimetric interference counterscreen, malachite green absorbance 630 nm; apparent inhibition (interference), % at 20 µM; 2,500 tested, under 10 active; AID 540313, 2011;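 note: compounds added after enzyme reaction finished so only phosphate colour detection is probed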
Scp-1 Tm shift – Scp-1 binding by thermal shift, confirmation, orthogonal assay for Scp-1 inhibitor project, biophysical, differential scanning fluorimetry; shares compounds with Scp-1 inhibitor; Recombinant SCP1, Sypro Orange thermal shift Tm; thermal shift relative to vanadate control, % at 40 µM; 1,500 tested, 25% active;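 active = substances whose mean melting-temperature shift, as a percentage of the reference inhibitor's shift, reaches about 5.3%, limit read from the data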
DNMT1 interf DR – spectral interference with molecular beacon fluorescence, dose response, artefact control for DNMT1 inhibitor project, biochemical, fluorescent molecular beacon | spectral interference counter-screen | shares compounds with DNMT1 block | AID 602382, 2012 | 200 tested, under 10 active | IC50, µM; call rule not given here
DNMT1 inh conf – DNMT1 methyltransferase inhibitor retest, confirmation, biochemical, molecular beacon, fluorescence, single concentration; DNMT1 molecular beacon HinP1I cleavage; 2,300 tested, 8% active; inhibition, % at 10 µM; AID 602385, 2012; shares compounds with DNMT1 block;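 active = average inhibition of at least 30% in the single-concentration confirmation test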
Beacon interf – counter-screen for DNMT1 inhibitors: spectral interference; shares compounds with DNMT1 block; DNMT1 molecular beacon spectral interference counterscreen, fluorescence 485/520; 2,300 tested, 1% active; activation (fluorescence interference), % at 10 µM;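 active = activation of at least 30% at 10 µM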;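 note: DNMT1 catalytic domain with a HinP1I cleavage step and a FAM/dabcyl DNA beacon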
Each line names hits and unclear results; the compound was inactive in the other large screens (follow-up assays come after a bar, where shown).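 Rule for the calls, unless noted: active = inhibition of at least 30% at 20 µM; inactive = the rest.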

C=CCn1c(SCC(=O)N2CCOCC2)nc2scc(-c3ccco3)c2c1=O	Scp-1 inhibitor 73, DNMT1 block 77 | Scp1 confirm inactive | Scp-1 MG ctr inactive | DNMT1 inh conf inactive | Beacon interf inactive
CCCOc1ccc(Cc2c(Cl)nc(SC)nc2N(C)C)cc1	none
O=C(COC(=O)c1cc2c(s1)CCC2)Nc1ccc(F)cc1	Scp-1 inhibitor 68, DNMT1 block 66 | Scp1 confirm 74 | Scp-1 MG ctr inactive | Scp-1 Tm shift inactive | DNMT1 interf DR inactive | DNMT1 inh conf inactive | Beacon interf inactive
Cc1ccc(S(=O)(=O)/N=C2/NC(=O)/C(=C/c3ccc(Br)o3)S2)cc1	Scp-1 inhibitor 56.2, DNMT1 block 84.6 | Scp1 confirm 54.1 | Scp-1 MG ctr inactive | Scp-1 Tm shift 13.5 | DNMT1 inh conf inactive | Beacon interf inactive
O=C(OCC(=O)N1CCC(Cc2ccccc2)CC1)c1ccc(CO)cc1	none
COCc1cc(CN(C)C(=O)c2oc3c(F)cccc3c2C)[nH]n1	none
CCN(CC(=O)Nc1ccccc1OC)CC(=O)Nc1sccc1C#N	none
COCCn1c(C)cc(C(=O)COC(=O)c2cccc(O)c2)c1C	none
O=C(NC1CCC(O)CC1)c1cc(-c2ccco2)nc2ccccc12 (stereo not drawn)	Scp-1 inhibitor 50.7, DNMT1 block 57.4 | Scp1 confirm 56.5 | Scp-1 MG ctr inactive | Scp-1 Tm shift inactive | DNMT1 inh conf inactive | Beacon interf inactive
COc1ccc2cc3c(N)nn(C(=O)c4ccc(Cl)c([N+](=O)[O-])c4)c3nc2c1	STEP inh 89.1, Scp-1 inhibitor 93.7, DNMT1 block 83.2, LMPTP inh 65.1 | Scp1 confirm 73.6 | Scp-1 MG ctr inactive | Scp-1 Tm shift 8.2 | DNMT1 inh conf inactive | Beacon interf inactive
CCCC(C)NC(=O)c1c2c(nc3ccccc13)CCC2 (stereo not drawn)	none
Cc1ccc2nc(NC(=O)c3ccc(-c4nc5ccccc5s4)s3)sc2c1	Scp-1 inhibitor 97.5, DNMT1 block 78.2, SUMO1-SIM PPI 44.3 | Scp1 confirm 82.5 | Scp-1 MG ctr inactive | Scp-1 Tm shift inactive | DNMT1 inh conf inactive | Beacon interf inactive
Cc1cc(C)c(C)c(S(=O)(=O)N[C@@H](C)C(=O)OCc2cc(=O)n3cc(Br)ccc3n2)c1C	Scp-1 inhibitor 69, DNMT1 block 71 | Scp1 confirm 65 | Scp-1 MG ctr inactive | Scp-1 Tm shift 5.7 | DNMT1 inh conf inactive | Beacon interf inactive
O=C1NC2(CCCCCC2)C(=O)N1Cc1c(F)cccc1Cl	none
O=C(O)C1C2C=CC(CC2)C1C(=O)O (stereo not drawn)	Scp-1 inhibitor 102.2, DNMT1 block 77.0 | Scp1 confirm 71.8 | Scp-1 MG ctr inactive | Scp-1 Tm shift inactive | DNMT1 inh conf inactive | Beacon interf inactive
CCOc1cc2[nH]c(=S)n(Cc3ccc(C(=O)NCCCOC)cc3)c(=O)c2cc1OCC	none
Cc1ccc(NC(=O)COc2coc(CN3CCc4ccccc43)cc2=O)cc1Cl	Scp-1 inhibitor 59.2, DNMT1 block 59.2 | Scp1 confirm 55.0 | Scp-1 MG ctr inactive | Scp-1 Tm shift inactive | DNMT1 inh conf inactive | Beacon interf inactive
COCCCNC(=O)CCCN1C(=O)c2cccnc2Sc2ccccc21	none
NC(=O)c1ccc(NC(=O)COC(=O)c2cc3c(s2)CCC3)cc1	Scp-1 inhibitor 85, DNMT1 block 80 | Scp1 confirm 62 | Scp-1 MG ctr inactive | Scp-1 Tm shift inactive | DNMT1 inh conf inactive | Beacon interf inactive
CCOc1ccccc1NC(=O)COC(=O)CC(NC(N)=O)c1ccc(Cl)cc1 (stereo not drawn)	none
CCn1c(SCC(=O)O)nc2sc3c(c2c1=O)CCC3	Scp-1 inhibitor 73, DNMT1 block 71 | Scp1 confirm 50 | Scp-1 MG ctr inactive | Scp-1 Tm shift inactive | DNMT1 inh conf inactive | Beacon interf inactive
O=C(CNC(=O)c1ccccc1F)NCc1cccnc1	none
O=C(C[C@H]1C/C=C\C[C@@H](Cc2ccc(F)cc2)C(=O)O[C@@H](c2ccccc2)CNC1=O)N[C@@H](CO)Cc1ccccc1	none
Cc1ccc(NC(=O)c2cc(-c3ccco3)nc3ccccc23)cc1S(=O)(=O)N1CCOCC1	Scp-1 inhibitor 64.5, DNMT1 block 68.3 | Scp1 confirm 35.9 | Scp-1 MG ctr inactive | Scp-1 Tm shift 7.1 | DNMT1 inh conf inactive | Beacon interf inactive
O=Nc1ccc(NO)c2ccccc12	none (no result: Scp-1 inhibitor, HKDC1 inhibitor)
O=C(NCc1ccco1)c1c2c(nc3ccccc13)CCC2	Scp-1 inhibitor 66, DNMT1 block 84 | Scp1 confirm 51 | Scp-1 MG ctr inactive | Scp-1 Tm shift 8.3 | DNMT1 inh conf inactive | Beacon interf inactive
CCN(CC)C(=O)c1ccc(/C=C/c2c[nH]c3ccccc23)[n+](C)c1	none
CCN(CC(=O)NCc1cccs1)C(=O)c1ccc(-c2cccc(C(F)(F)F)c2)o1	none
